In paper PMC8738139 (Neuron, 2021) one finds Ki data, which are given here for one compound.

The target of this experiment is CNGA1 (Homo sapiens, UniProt P29973+Q14028). Kind of experiment: cryo-EM structures. It counts as cell-based. The essentials: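 HEK293 cells co-transfected with human CNGA1/B1 and a GFP marker, then trypsinised and re-plated 48 h later. Whole-cell currents recorded at 100 mV. Pipette: 140 mM KCl, 5 mM EGTA, 10 mM HEPES pH 7.4, 1 mM cGMP. Bath: 140 mM NaCl, 4 mM KCl, 1 mM EGTA, 10 mM HEPES pH 7.4 plus varied test compound. Ki from Hill fit; mean ± SEM, n=5.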
CNGA1, sequence (P29973 141-686): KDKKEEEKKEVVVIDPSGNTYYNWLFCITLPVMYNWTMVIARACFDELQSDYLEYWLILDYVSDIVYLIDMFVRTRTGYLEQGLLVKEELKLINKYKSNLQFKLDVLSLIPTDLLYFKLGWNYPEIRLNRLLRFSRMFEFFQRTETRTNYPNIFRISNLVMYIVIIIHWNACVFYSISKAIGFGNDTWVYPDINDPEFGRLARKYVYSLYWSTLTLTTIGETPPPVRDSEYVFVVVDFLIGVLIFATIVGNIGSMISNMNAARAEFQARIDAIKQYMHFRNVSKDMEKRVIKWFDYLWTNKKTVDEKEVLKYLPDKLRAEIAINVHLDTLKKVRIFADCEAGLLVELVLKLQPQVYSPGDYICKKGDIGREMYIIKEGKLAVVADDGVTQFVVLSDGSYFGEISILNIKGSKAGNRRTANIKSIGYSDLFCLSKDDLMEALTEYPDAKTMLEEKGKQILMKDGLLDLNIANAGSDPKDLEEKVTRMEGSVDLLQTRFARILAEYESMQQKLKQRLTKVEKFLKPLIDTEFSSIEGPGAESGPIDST
CNGA1, sequence (Q14028 456-1251): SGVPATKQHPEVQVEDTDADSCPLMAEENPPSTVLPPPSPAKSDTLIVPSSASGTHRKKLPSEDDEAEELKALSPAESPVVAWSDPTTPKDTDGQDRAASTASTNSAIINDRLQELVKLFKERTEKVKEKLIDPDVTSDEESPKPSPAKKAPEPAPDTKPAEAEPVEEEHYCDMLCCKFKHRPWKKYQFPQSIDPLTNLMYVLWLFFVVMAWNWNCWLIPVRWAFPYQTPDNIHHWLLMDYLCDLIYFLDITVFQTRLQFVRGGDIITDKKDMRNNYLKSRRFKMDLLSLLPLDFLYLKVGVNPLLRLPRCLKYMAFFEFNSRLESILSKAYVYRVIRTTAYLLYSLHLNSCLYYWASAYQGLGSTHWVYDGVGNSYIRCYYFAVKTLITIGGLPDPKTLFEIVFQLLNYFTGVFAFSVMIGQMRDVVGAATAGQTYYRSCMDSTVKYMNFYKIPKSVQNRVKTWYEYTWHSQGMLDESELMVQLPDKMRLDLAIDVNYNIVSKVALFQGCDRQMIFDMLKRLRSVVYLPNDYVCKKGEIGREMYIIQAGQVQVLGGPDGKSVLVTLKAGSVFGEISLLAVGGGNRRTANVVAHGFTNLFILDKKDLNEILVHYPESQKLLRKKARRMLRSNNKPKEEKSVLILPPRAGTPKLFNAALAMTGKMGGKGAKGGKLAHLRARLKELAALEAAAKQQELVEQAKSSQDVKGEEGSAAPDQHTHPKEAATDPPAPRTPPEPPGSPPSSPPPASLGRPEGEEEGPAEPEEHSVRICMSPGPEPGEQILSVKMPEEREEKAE

The structures appear in SMILES notation.

For orientation: Ki means the equilibrium dissociation constant of an inhibitor or competing ligand from its target. Compound `COc1ccc([C@H]2Sc3ccccc3N(CCN(C)C)C(=O)[C@H]2OC(C)=O)cc1` [L-cis-Diltiazem] displayed an inhibitory constant (Ki) of 3.68 ± 0.13 µM.
